In ChEMBL document CHEMBL1148475, “Nonpeptide luteinizing hormone-releasing hormone antagonists derived from erythromycin A: design, synthesis, and biological activity of cladinose replacement analogues” (J Med Chem, 2004):

Assays:
[1] = target: T1, Gonadotropin-releasing hormone receptor (Homo sapiens, UniProt P30968); assay: In vitro binding affinity was determined against human Luteinizing hormone-releasing hormone (LHRH) receptor cloned in CHO cells; format: cell-based
T1 sequence (P30968 whole entry): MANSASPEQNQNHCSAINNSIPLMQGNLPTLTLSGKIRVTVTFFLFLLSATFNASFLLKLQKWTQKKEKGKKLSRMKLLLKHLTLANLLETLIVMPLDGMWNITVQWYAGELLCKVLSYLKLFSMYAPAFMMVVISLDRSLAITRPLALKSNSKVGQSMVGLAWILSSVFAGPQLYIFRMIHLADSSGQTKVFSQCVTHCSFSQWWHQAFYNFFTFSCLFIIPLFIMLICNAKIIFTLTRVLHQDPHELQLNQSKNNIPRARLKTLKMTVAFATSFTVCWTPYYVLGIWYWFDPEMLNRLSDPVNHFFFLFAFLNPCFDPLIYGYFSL

[2] = target: T2, Gonadotropin-releasing hormone receptor (Rattus norvegicus, UniProt P30969); assay: In vitro binding affinity to rat luteinizing hormone-releasing hormone (LHRH) receptor cloned in CHO cells; format: cell-based
T2 sequence (P30969 whole entry): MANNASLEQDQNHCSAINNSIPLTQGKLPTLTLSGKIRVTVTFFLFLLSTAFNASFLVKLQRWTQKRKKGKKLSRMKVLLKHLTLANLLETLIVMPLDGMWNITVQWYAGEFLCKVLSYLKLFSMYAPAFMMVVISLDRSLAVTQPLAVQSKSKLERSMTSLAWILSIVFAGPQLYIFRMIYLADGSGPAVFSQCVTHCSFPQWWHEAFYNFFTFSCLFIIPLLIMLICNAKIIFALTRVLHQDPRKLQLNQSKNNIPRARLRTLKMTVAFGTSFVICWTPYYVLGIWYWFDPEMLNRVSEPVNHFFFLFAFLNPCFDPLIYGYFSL

[3] = target: T1, Gonadotropin-releasing hormone receptor; assay: In vitro binding affinity to human luteinizing hormone-releasing hormone (LHRH) receptor cloned in CHO cells; format: cell-based
[4] = target: Gonadotropin-releasing hormone receptor (Rattus norvegicus, UniProt P30969); assay: In vitro binding ability against Luteinizing hormone-releasing hormone release in rat pituitary cells; format: cell-based, Pituitary gland cell; conditions: read-out: pA2 (converted)
How it was run: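 Functional antagonism of LH release measured in cultured rat pituitary cells; potency expressed as pA2.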

Compound	Ki [1]	Ki [2]	Ki [3]	Kb [4]	Log Ki ([3]; cho)
CC[C@H]1OC(=O)[C@H](C)[C@@H](OC(=O)N2CCOC2)[C@H](C)[C@@H](OC2O[C@H](C)C[C@H](N(C)C(C)C)[C@H]2O)[C@@](C)(OC)C[C@@H](C)C(=O)[C@H](C)[C@H]2N(CCc3ccc(Cl)cc3)C(=O)O[C@]12C (stereo partly drawn)	200 nM				
CC[C@H]1OC(=O)[C@H](C)[C@@H](O)[C@H](C)[C@@H](OC2O[C@H](C)C[C@H](N(C)C(C)C)[C@H]2O)[C@@](C)(OC)C[C@@H](C)C(=O)[C@H](C)[C@H]2N(CCc3ccc(Cl)cc3)C(=O)O[C@]12C (stereo partly drawn)		2510 nM	10000 nM		
CC[C@H]1OC(=O)[C@H](C)[C@@H](OC(=O)N2CCNC2=O)[C@H](C)[C@@H](OC2O[C@H](C)C[C@H](N(C)C(C)C)[C@H]2O)[C@@](C)(OC)C[C@@H](C)C(=O)[C@H](C)[C@H]2N(CCc3ccc(Cl)cc3)C(=O)O[C@]12C (stereo partly drawn)		219 nM	2040 nM		
CC[C@H]1OC(=O)[C@H](C)[C@@H](OC(=O)N2CCCC2)[C@H](C)[C@@H](OC2O[C@H](C)C[C@H](N(C)C(C)C)[C@H]2O)[C@@](C)(OC)C[C@@H](C)C(=O)[C@H](C)[C@H]2N(CCc3ccc(Cl)cc3)C(=O)O[C@]12C (stereo partly drawn)		112 nM	1620 nM		
CC[C@H]1OC(=O)[C@H](C)[C@@H](OC(=O)N2CC(C)OC2=O)[C@H](C)[C@@H](OC2O[C@H](C)C[C@H](N(C)C(C)C)[C@H]2O)[C@@](C)(OC)C[C@@H](C)C(=O)[C@H](C)[C@H]2N(CCc3ccc(Cl)cc3)C(=O)O[C@]12C (stereo partly drawn)		7.94 nM	36.3 nM		
CC[C@H]1OC(=O)[C@H](C)[C@@H](OC(=O)C2CCOC2)[C@H](C)[C@@H](OC2O[C@H](C)C[C@H](N(C)C(C)C)[C@H]2O)[C@@](C)(OC)C[C@@H](C)C(=O)[C@H](C)[C@H]2N(CCc3ccc(Cl)cc3)C(=O)O[C@]12C (stereo partly drawn)		14.1 nM	214 nM		
CC[C@H]1OC(=O)[C@H](C)[C@@H](OC(=O)CC(C)C)[C@H](C)[C@@H](OC2O[C@H](C)C[C@H](N(C)C(C)C)[C@H]2O)[C@@](C)(OC)C[C@@H](C)C(=O)[C@H](C)[C@H]2N(CCc3ccc(Cl)cc3)C(=O)O[C@]12C (stereo partly drawn)		141 nM	2040 nM		
CC[C@H]1OC(=O)[C@H](C)[C@@H](OC2C[C@@](C)(OC)[C@@H](O)[C@H](C)O2)[C@H](C)[C@@H](OC2O[C@H](C)C[C@H](N(C)C(C)C)[C@H]2O)[C@@](C)(OC)C[C@@H](C)C(=O)[C@H](C)[C@H]2N(CCc3ccc(Cl)cc3)C(=O)O[C@]12C (stereo partly drawn)		4.47 nM	22.4 nM		
CC[C@H]1OC(=O)[C@H](C)[C@@H](OC(=O)N2C(=O)O[C@H](C)[C@@H]2C)[C@H](C)[C@@H](OC2O[C@H](C)C[C@H](N(C)C(C)C)[C@H]2O)[C@@](C)(OC)C[C@@H](C)C(=O)[C@H](C)[C@H]2N(CCc3ccc(Cl)cc3)C(=O)O[C@]12C (stereo partly drawn)		2.88 nM			< -7
CC[C@H]1OC(=O)[C@H](C)[C@@H](OC(=O)N2C(=O)OCC2(C)C)[C@H](C)[C@@H](OC2O[C@H](C)C[C@H](N(C)C(C)C)[C@H]2O)[C@@](C)(OC)C[C@@H](C)C(=O)[C@H](C)[C@H]2N(CCc3ccc(Cl)cc3)C(=O)O[C@]12C (stereo partly drawn)		8.91 nM	79.4 nM		
CC[C@H]1OC(=O)[C@H](C)[C@@H](OC(=O)N2CCOCC2)[C@H](C)[C@@H](OC2O[C@H](C)C[C@H](N(C)C(C)C)[C@H]2O)[C@@](C)(OC)C[C@@H](C)C(=O)[C@H](C)[C@H]2N(CCc3ccc(Cl)cc3)C(=O)O[C@]12C (stereo partly drawn)		427 nM	5620 nM		
CC[C@H]1OC(=O)[C@H](C)[C@@H](OC(=O)N2CCOC2C)[C@H](C)[C@@H](OC2O[C@H](C)C[C@H](N(C)C(C)C)[C@H]2O)[C@@](C)(OC)C[C@@H](C)C(=O)[C@H](C)[C@H]2N(CCc3ccc(Cl)cc3)C(=O)O[C@]12C (stereo partly drawn)		120 nM	794 nM		
CC[C@H]1OC(=O)[C@H](C)[C@@H](OC(=O)N2C(=O)OC[C@H]2CC(C)C)[C@H](C)[C@@H](OC2O[C@H](C)C[C@H](N(C)C(C)C)[C@H]2O)[C@@](C)(OC)C[C@@H](C)C(=O)[C@H](C)[C@H]2N(CCc3ccc(Cl)cc3)C(=O)O[C@]12C (stereo partly drawn)		692 nM	275 nM		
CC[C@H]1OC(=O)[C@H](C)[C@@H](OC(=O)N2CCN(C)C2=O)[C@H](C)[C@@H](OC2O[C@H](C)C[C@H](N(C)C(C)C)[C@H]2O)[C@@](C)(OC)C[C@@H](C)C(=O)[C@H](C)[C@H]2N(CCc3ccc(Cl)cc3)C(=O)O[C@]12C (stereo partly drawn)		1230 nM	4680 nM		
CC[C@H]1OC(=O)[C@H](C)[C@@H](OC(=O)C2CCCC2)[C@H](C)[C@@H](OC2O[C@H](C)C[C@H](N(C)C(C)C)[C@H]2O)[C@@](C)(OC)C[C@@H](C)C(=O)[C@H](C)[C@H]2N(CCc3ccc(Cl)cc3)C(=O)O[C@]12C (stereo partly drawn)		50.1 nM	631 nM		
CCC1CN(C(=O)O[C@H]2[C@H](C)[C@@H](OC3O[C@H](C)C[C@H](N(C)C(C)C)[C@H]3O)[C@@](C)(OC)C[C@@H](C)C(=O)[C@H](C)[C@H]3N(CCc4ccc(Cl)cc4)C(=O)O[C@]3(C)[C@@H](CC)OC(=O)[C@@H]2C)C(=O)O1 (stereo partly drawn)		18.2 nM	562 nM		

Results, then the compound that gave them:

Ki [1]	Ki [2]	Ki [3]	Kb [4]	Log Ki ([3]; cho)	Compound
	0.107 nM	0.331 nM	0.479 nM		CC[C@H]1OC(=O)[C@H](C)[C@@H](OC(=O)N2C(=O)OC[C@@H]2C)[C@H](C)[C@@H](OC2O[C@H](C)C[C@H](N(C)CC3CC3)[C@H]2O)[C@@](C)(OC)C[C@@H](C)C(=O)[C@H](C)[C@H]2N(CCc3ccc(F)c(Cl)c3)C(=O)O[C@]12C (stereo partly drawn)
	1.17 nM	38 nM			CC[C@H]1OC(=O)[C@H](C)[C@@H](OC(=O)N2C(=O)OC[C@@H]2C)[C@H](C)[C@@H](OC2O[C@H](C)C[C@H](N(C)C3CCCC3)[C@H]2O)[C@@](C)(OC)C[C@@H](C)C(=O)[C@H](C)[C@H]2N(CCc3ccc(Cl)cc3)C(=O)O[C@]12C (stereo partly drawn)
	0.234 nM	15.1 nM	1.78 nM		CC[C@H]1OC(=O)[C@H](C)[C@@H](OC(=O)N2C(=O)OC[C@@H]2C)[C@H](C)[C@@H](OC2O[C@H](C)C[C@H](N(C)C(C)C)[C@H]2O)[C@@](C)(OC)C[C@@H](C)C(=O)[C@H](C)[C@H]2N(CCc3ccc(Cl)c(Cl)c3)C(=O)O[C@]12C (stereo partly drawn)
	2.14 nM	115 nM			CC[C@H]1OC(=O)[C@H](C)[C@@H](OC(=O)N2CCOC2=O)[C@H](C)[C@@H](OC2O[C@H](C)C[C@H](N(C)C(C)C)[C@H]2O)[C@@](C)(OC)C[C@@H](C)C(=O)[C@H](C)[C@H]2N(CCc3ccc(Cl)cc3)C(=O)O[C@]12C (stereo partly drawn)
	2.88 nM	18.6 nM			CC[C@H]1OC(=O)[C@H](C)[C@@H](OC(=O)N2C(=O)OC[C@@H]2C)[C@H](C)[C@@H](OC2O[C@H](C)C[C@H](N(C)C(C)C)[C@H]2O)[C@@](C)(OC)C[C@@H](C)C(=O)[C@H](C)[C@H]2N(CCc3ccc(Cl)cc3)C(=O)O[C@]12C (stereo partly drawn)
	0.692 nM	5.62 nM	0.135 nM		CC[C@H]1OC(=O)[C@H](C)[C@@H](OC(=O)N2C(=O)OC[C@@H]2C)[C@H](C)[C@@H](OC2O[C@H](C)C[C@H](N(C)C3CCCC3)[C@H]2O)[C@@](C)(OC)C[C@@H](C)C(=O)[C@H](C)[C@H]2N(CCc3ccc(Cl)c(Cl)c3)C(=O)O[C@]12C (stereo partly drawn)
	0.676 nM	1.86 nM	1.74 nM		CC[C@H]1OC(=O)[C@H](C)[C@@H](OC(=O)N2C(=O)OC[C@@H]2C)[C@H](C)[C@@H](O[C@@H]2O[C@H](C)C[C@H](N(C)CC3CC3)[C@H]2O)[C@@](C)(OC)C[C@@H](C)C(=O)[C@H](C)[C@H]2N(CCc3ccc(Cl)c(Cl)c3)C(=O)O[C@]12C
	6.31 nM	66.1 nM			CC[C@H]1COC(=O)N1C(=O)O[C@H]1[C@H](C)[C@@H](OC2O[C@H](C)C[C@H](N(C)C(C)C)[C@H]2O)[C@@](C)(OC)C[C@@H](C)C(=O)[C@H](C)[C@H]2N(CCc3ccc(Cl)cc3)C(=O)O[C@]2(C)[C@@H](CC)OC(=O)[C@@H]1C (stereo partly drawn)
	5.25 nM	49 nM			CC[C@H]1OC(=O)[C@H](C)[C@@H](OC(=O)N2C(=O)OC[C@H]2C)[C@H](C)[C@@H](OC2O[C@H](C)C[C@H](N(C)C(C)C)[C@H]2O)[C@@](C)(OC)C[C@@H](C)C(=O)[C@H](C)[C@H]2N(CCc3ccc(Cl)cc3)C(=O)O[C@]12C (stereo partly drawn)
